# Measurements reported in ChEMBL document CHEMBL4842318, “A γ-lactam siderophore antibiotic effective against multidrug-resistant Pseudomonas aeruginosa, Klebsiella pneumoniae, and Acinetobacter spp” (Eur J Med Chem, 2021).
# Experiments:
# [1] = test system: Acinetobacter baumannii; test: Antibacterial activity against 98 member subset of carbapenem resistant Acinetobacter baumannii assessed as assessed as inhibition of bacterial growth by microdilution method; assay type: functional
# In short: (§1)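 Broth microdilution in Chelex-treated, iron-depleted cation-adjusted Mueller-Hinton broth, following the protocol used for siderophore-containing antibiotics; inoculum lowered to 6 × 10^4 cfu/mL; MIC read as growth inhibition, in μg/mL.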
# [2] = test system: Pseudomonas aeruginosa; test: Antibacterial activity against wild type Pseudomonas aeruginosa isolate PR-545 assessed as inhibition of bacterial growth by microdilution method; assay type: functional
# In short: (§2)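 Broth microdilution MIC in iron-depleted (Chelex resin-treated) cation-adjusted Mueller-Hinton broth, following the protocol used for siderophore-containing antibiotics. Inoculum was lowered to 6 × 10^4 cfu/mL.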
# [3] = test system: Pseudomonas aeruginosa; test: Antibacterial activity against wild type Pseudomonas aeruginosa isolate PR-548 assessed as inhibition of bacterial growth by microdilution method; assay type: functional; in short: as §2
# [4] = test system: Pseudomonas aeruginosa; test: Antibacterial activity against wild type Pseudomonas aeruginosa isolate PR-567 assessed as inhibition of bacterial growth by microdilution method; assay type: functional; in short: as §2
# [5] = test system: Pseudomonas aeruginosa; test: Antibacterial activity against wild type Pseudomonas aeruginosa isolate PR-672 assessed as inhibition of bacterial growth by microdilution method; assay type: functional; in short: as §2
# [6] = test system: Pseudomonas aeruginosa; test: Antibacterial activity against wild type Pseudomonas aeruginosa isolate PR-604 assessed as inhibition of bacterial growth by microdilution method; assay type: functional; in short: as §2
# [7] = test system: Pseudomonas aeruginosa; test: Antibacterial activity against wild type Pseudomonas aeruginosa isolate PR-638 assessed as inhibition of bacterial growth by microdilution method; assay type: functional; in short: as §2
# [8] = test system: Pseudomonas aeruginosa; test: Antibacterial activity against wild type Pseudomonas aeruginosa isolate PR-676 assessed as inhibition of bacterial growth by microdilution method; assay type: functional; in short: as §2
# [9] = test system: Pseudomonas aeruginosa; test: Antibacterial activity against wild type Pseudomonas aeruginosa isolate PR-503 assessed as inhibition of bacterial growth by microdilution method; assay type: functional; in short: as §2
# [10] = test system: Pseudomonas aeruginosa; test: Antibacterial activity against Pseudomonas aeruginosa isolate PR-564 leucine at 533 residue assessed as inhibition of bacterial growth by microdilution method; assay type: functional; in short: as §1
# [11] = test system: Pseudomonas aeruginosa; test: Antibacterial activity against wild type Pseudomonas aeruginosa isolate PR-606 assessed as inhibition of bacterial growth by microdilution method; assay type: functional; in short: as §2
# [12] = test system: Pseudomonas aeruginosa; test: Antibacterial activity against Pseudomonas aeruginosa isolate PR-627 leucine at 533 residue assessed as inhibition of bacterial growth by microdilution method; assay type: functional; in short: as §1
# [13] = test system: Pseudomonas aeruginosa; test: Antibacterial activity against wild type Pseudomonas aeruginosa isolate PR-635 assessed as inhibition of bacterial growth by microdilution method; assay type: functional; in short: as §2
# [14] = test system: Pseudomonas aeruginosa; test: Antibacterial activity against wild type Pseudomonas aeruginosa isolate PR-636 leucine at 533 residue assessed as inhibition of bacterial growth by microdilution method; assay type: functional; in short: as §2
# [15] = test system: Pseudomonas aeruginosa; test: Antibacterial activity against wild type Pseudomonas aeruginosa isolate PR-651 leucine at 533 residue assessed as inhibition of bacterial growth by microdilution method; assay type: functional; in short: as §2
# [16] = test system: Pseudomonas aeruginosa; test: Antibacterial activity against wild type Pseudomonas aeruginosa isolate PR-668 leucine at 533 residue assessed as inhibition of bacterial growth by microdilution method; assay type: functional; in short: as §2
# [17] = test system: Pseudomonas aeruginosa; test: Antibacterial activity against wild type Pseudomonas aeruginosa isolate PR-673 leucine at 533 residue assessed as inhibition of bacterial growth by microdilution method; assay type: functional; in short: as §2
# [18] = test system: Pseudomonas aeruginosa; test: Antibacterial activity against wild type Pseudomonas aeruginosa isolate PR-677 assessed as inhibition of bacterial growth by microdilution method; assay type: functional; in short: as §2
# [19] = test system: Pseudomonas aeruginosa; test: Antibacterial activity against wild type Pseudomonas aeruginosa isolate PR-680 leucine at 533 residue assessed as inhibition of bacterial growth by microdilution method; assay type: functional; in short: as §2
# [20] = test system: Pseudomonas aeruginosa; test: Antibacterial activity against wild type Pseudomonas aeruginosa isolate PR-688 leucine at 533 residue assessed as inhibition of bacterial growth by microdilution method; assay type: functional; in short: as §2
# [21] = test system: Pseudomonas aeruginosa; test: Antibacterial activity against wild type Pseudomonas aeruginosa isolate PR-699 assessed as inhibition of bacterial growth by microdilution method; assay type: functional; in short: as §2
# [22] = test system: Pseudomonas aeruginosa; test: Antibacterial activity against Pseudomonas aeruginosa AR-BANK#0229; assay type: functional; in short: as §1
# [23] = Inhibition of Acinetobacter sp. strain ATCC 27244 PBP3 expressed in Escherichia coli BL21 (DE3) assessed as reduction in fluorescence intensity using Bocillin-protein as fluorescent substrate by SDS PAGE analysis
# [24] = test system: Acinetobacter baumannii; test: Antibacterial activity against panel of 198 clinical isolates Acinetobacter baumannii assessed as inhibition of bacterial growth by microdilution method; assay type: functional
# [25] = test system: Acinetobacter baumannii; test: Antibacterial activity against carbapenem resistant Acinetobacter baumannii isolate PR-314 assessed as bacterial growth inhibition by microdilution method; assay type: functional; in short: as §1
# [26] = test system: Acinetobacter baumannii; test: Antibacterial activity against carbapenem resistant Acinetobacter baumannii isolate PR-319 assessed as bacterial growth inhibition by microdilution method; assay type: functional; in short: as §1
# [27] = test system: Acinetobacter baumannii; test: Antibacterial activity against carbapenem resistant Acinetobacter baumannii isolate PR-325 assessed as bacterial growth inhibition by microdilution method; assay type: functional; in short: as §1
# [28] = test system: Acinetobacter baumannii; test: Antibacterial activity against carbapenem resistant Acinetobacter baumannii isolate PR-326 assessed as bacterial growth inhibition by microdilution method; assay type: functional; in short: as §1
# [29] = test system: Acinetobacter baumannii; test: Antibacterial activity against carbapenem susceptible Acinetobacter baumannii isolate PR-340 assessed as bacterial growth inhibition by microdilution method; assay type: functional; in short: as §2
# [30] = test system: Acinetobacter baumannii; test: Antibacterial activity against carbapenem resistant Acinetobacter baumannii isolate PR-342 assessed as bacterial growth inhibition by microdilution method; assay type: functional; in short: as §1
# [31] = test system: Acinetobacter baumannii; test: Antibacterial activity against carbapenem resistant Acinetobacter baumannii isolate PR-345 assessed as bacterial growth inhibition by microdilution method; assay type: functional; in short: as §1
# [32] = test system: Acinetobacter baumannii; test: Antibacterial activity against carbapenem resistant Acinetobacter baumannii isolate PR-351 assessed as bacterial growth inhibition by microdilution method; assay type: functional; in short: as §1
# [33] = test system: Acinetobacter baumannii; test: Antibacterial activity against carbapenem resistant Acinetobacter baumannii isolate PR-380 assessed as bacterial growth inhibition by microdilution method; assay type: functional; in short: as §1
# [34] = test system: Acinetobacter baumannii; test: Antibacterial activity against carbapenem resistant Acinetobacter baumannii isolate PR-384 assessed as bacterial growth inhibition by microdilution method; assay type: functional; in short: as §1
# [35] = test system: Acinetobacter baumannii; test: Antibacterial activity against carbapenem resistant Acinetobacter baumannii isolate PR-387 assessed as bacterial growth inhibition by microdilution method; assay type: functional; in short: as §1
# [36] = test system: Acinetobacter baumannii; test: Antibacterial activity against carbapenem resistant Acinetobacter baumannii isolate PR-399 assessed as bacterial growth inhibition by microdilution method; assay type: functional; in short: as §1
# [37] = test system: Acinetobacter baumannii; test: Antibacterial activity against carbapenem resistant Acinetobacter baumannii isolate PR-401 assessed as bacterial growth inhibition by microdilution method; assay type: functional; in short: as §1
# [38] = test system: Acinetobacter baumannii; test: Antibacterial activity against carbapenem resistant Acinetobacter baumannii isolate PR-423 assessed as bacterial growth inhibition by microdilution method; assay type: functional; in short: as §1
# [39] = test system: Acinetobacter baumannii; test: Antibacterial activity against carbapenem resistant Acinetobacter baumannii isolate PR-459 assessed as bacterial growth inhibition by microdilution method; assay type: functional; in short: as §1
# [40] = test system: Acinetobacter baumannii; test: Antibacterial activity against carbapenem resistant Acinetobacter baumannii isolate PR-482 assessed as bacterial growth inhibition by microdilution method; assay type: functional; in short: as §1
# [41] = Antibacterial activity against carbapenem susceptible Acinetobacter nosocomialis isolate PR-362 assessed as bacterial growth inhibition by microdilution method; assay type: functional; in short: as §2
# [42] = Antibacterial activity against carbapenem susceptible Acinetobacter nosocomialis isolate PR-365 assessed as bacterial growth inhibition by microdilution method; assay type: functional; in short: as §2
# [43] = Antibacterial activity against carbapenem susceptible Acinetobacter nosocomialis isolate PR-412 assessed as bacterial growth inhibition by microdilution method; assay type: functional; in short: as §2
# [44] = Antibacterial activity against carbapenem susceptible Acinetobacter nosocomialis isolate PR-491 assessed as bacterial growth inhibition by microdilution method; assay type: functional; in short: as §2
# [45] = test system: Acinetobacter baumannii; test: Antibacterial activity against carbapenem susceptible Acinetobacter baumannii isolate PR-434 assessed as bacterial growth inhibition by microdilution method; assay type: functional; in short: as §2
# [46] = test system: Acinetobacter baumannii; test: Antibacterial activity against carbapenem susceptible Acinetobacter baumannii isolate PR-452 assessed as bacterial growth inhibition by microdilution method; assay type: functional; in short: as §2
# [47] = test system: Acinetobacter baumannii; test: Antibacterial activity against carbapenem susceptible Acinetobacter baumannii isolate PR-464 assessed as bacterial growth inhibition by microdilution method; assay type: functional; in short: as §2
structure (smiles),measurement,setting,value
C[C@H]1[C@H](NC(=O)/C(=N\OC(C)(C)C(=O)O)c2csc(N)n2)C(=O)N1S(=O)(=O)O [AZTREONAM],MIC50,[1],> 32 µg/mL
same,MIC90,[1],> 32 µg/mL
CC(C)(O/N=C(\C(=O)N[C@H]1CN2CC(C(=O)NCCN3C(=O)c4cc(O)c(O)cc4C3=O)=C(C(=O)O)N2C1=O)c1csc(N)n1)C(=O)O (stereo in doubt),MIC,[2],≤ 0.25 µg/mL
same,MIC,[3],≤ 0.25 µg/mL
same,MIC,[4],≤ 0.25 µg/mL
same,MIC,[5],≤ 0.25 µg/mL
same,MIC,[6],≤ 0.25 µg/mL
same,MIC,[7],> 16 µg/mL
same,MIC,[8],16 µg/mL
same,MIC,[9],16 µg/mL
same,MIC,[10],> 16 µg/mL
same,MIC,[11],16 µg/mL
same,MIC,[12],> 16 µg/mL
same,MIC,[13],16 µg/mL
same,MIC,[14],> 16 µg/mL
same,MIC,[15],> 16 µg/mL
same,MIC,[16],> 16 µg/mL
same,MIC,[17],> 16 µg/mL
same,MIC,[18],16 µg/mL
same,MIC,[19],> 16 µg/mL
same,MIC,[20],> 16 µg/mL
same,MIC,[21],> 16 µg/mL
same,MIC,[22],0.25 µg/mL
C[C@@H](O)[C@H]1C(=O)N2C(C(=O)O)=C(S[C@@H]3CN[C@H](CNS(N)(=O)=O)C3)[C@H](C)[C@H]12 [DORIPENEM],IC50,[23],2.3 µM
C[C@@H](O)[C@H]1C(=O)N2C(C(=O)O)=C(S[C@@H]3CN[C@H](C(=O)N(C)C)C3)[C@H](C)[C@H]12 [MEROPENEM],MIC50,[24],8 µg/mL
same,MIC90,[24],> 64 µg/mL
same,MIC90,[1],> 64 µg/mL
CC(C)(O/N=C(\C(=O)N[C@@H]1C(=O)N2C(C(=O)[O-])=C(C[n+]3ccccc3)CS[C@H]12)c1csc(N)n1)C(=O)O [CEFTAZIDIME],MIC50,[24],64 µg/mL
same,MIC90,[24],> 64 µg/mL
same,MIC50,[1],> 64 µg/mL
same,MIC90,[1],> 64 µg/mL
CC1(C)[C@H](C(=O)O)N2C(=O)C[C@H]2S1(=O)=O [SULBACTAM],MIC,[25],16 µg/mL
same,MIC,[26],> 32 µg/mL
same,MIC,[27],32 µg/mL
same,MIC,[28],2 µg/mL
same,MIC,[29],4 µg/mL
same,MIC,[30],> 32 µg/mL
same,MIC,[31],16 µg/mL
same,MIC,[32],16 µg/mL
same,MIC,[33],16 µg/mL
same,MIC,[34],16 µg/mL
same,MIC,[35],16 µg/mL
same,MIC,[36],16 µg/mL
same,MIC,[37],16 µg/mL
same,MIC,[38],16 µg/mL
same,MIC,[39],32 µg/mL
same,MIC,[40],32 µg/mL
same,MIC,[41],1 µg/mL
same,MIC,[42],1 µg/mL
same,MIC,[43],2 µg/mL
same,MIC,[44],2 µg/mL
same,MIC,[45],8 µg/mL
same,MIC,[46],1 µg/mL
same,MIC,[47],1 µg/mL
